For series [1], the target named is Protein kinase C delta type (Homo sapiens, UniProt Q05655). Put plainly: Binding affinity to PKCdelta C1B subdomain after 1 hr by fluorescence quenching analysis. Summed up: (§1)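 Purified C1B subdomain of PKC delta, epsilon or theta was titrated with ligand in 50 mM Tris, 150 mM NaCl, 2 mM DTT, ZnSO4, pH 7.2, at 25 °C. Intrinsic fluorescence was excited at 280 nm and emission recorded from 300–550 nm. (F0−F)/F at 350 nm was plotted against ligand concentration, and the curve was fitted to a modified Hill equation to give EC50 and Hill coefficient.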
Sequence of Protein kinase C delta type (Q05655 whole entry): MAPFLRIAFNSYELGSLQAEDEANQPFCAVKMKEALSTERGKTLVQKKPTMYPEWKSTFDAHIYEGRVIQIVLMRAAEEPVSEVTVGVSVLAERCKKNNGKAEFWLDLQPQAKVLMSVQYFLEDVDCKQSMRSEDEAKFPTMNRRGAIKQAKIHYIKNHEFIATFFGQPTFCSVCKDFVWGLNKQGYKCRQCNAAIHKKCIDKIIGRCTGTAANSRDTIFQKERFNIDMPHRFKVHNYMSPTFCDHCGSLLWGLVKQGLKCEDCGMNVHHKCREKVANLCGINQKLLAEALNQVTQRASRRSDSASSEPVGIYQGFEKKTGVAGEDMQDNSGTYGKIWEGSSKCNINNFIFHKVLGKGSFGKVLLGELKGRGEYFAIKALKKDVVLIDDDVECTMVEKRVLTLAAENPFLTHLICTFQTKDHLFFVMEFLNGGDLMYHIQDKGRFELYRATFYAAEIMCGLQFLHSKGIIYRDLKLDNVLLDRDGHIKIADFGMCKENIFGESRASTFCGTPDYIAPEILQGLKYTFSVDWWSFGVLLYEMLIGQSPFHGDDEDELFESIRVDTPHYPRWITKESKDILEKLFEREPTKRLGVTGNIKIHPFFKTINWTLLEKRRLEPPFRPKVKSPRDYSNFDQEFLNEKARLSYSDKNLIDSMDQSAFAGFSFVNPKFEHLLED

Series [2] addresses Protein kinase C theta type (Homo sapiens, UniProt Q04759). As to the kind of experiment: Binding affinity to PKCtheta C1B subdomain after 1 hr by fluorescence quenching analysis. In outline:
as §1

Series [3] concerns the target T1, Protein kinase C epsilon type (Homo sapiens, UniProt Q02156).
T1 sequence (Q02156 whole entry): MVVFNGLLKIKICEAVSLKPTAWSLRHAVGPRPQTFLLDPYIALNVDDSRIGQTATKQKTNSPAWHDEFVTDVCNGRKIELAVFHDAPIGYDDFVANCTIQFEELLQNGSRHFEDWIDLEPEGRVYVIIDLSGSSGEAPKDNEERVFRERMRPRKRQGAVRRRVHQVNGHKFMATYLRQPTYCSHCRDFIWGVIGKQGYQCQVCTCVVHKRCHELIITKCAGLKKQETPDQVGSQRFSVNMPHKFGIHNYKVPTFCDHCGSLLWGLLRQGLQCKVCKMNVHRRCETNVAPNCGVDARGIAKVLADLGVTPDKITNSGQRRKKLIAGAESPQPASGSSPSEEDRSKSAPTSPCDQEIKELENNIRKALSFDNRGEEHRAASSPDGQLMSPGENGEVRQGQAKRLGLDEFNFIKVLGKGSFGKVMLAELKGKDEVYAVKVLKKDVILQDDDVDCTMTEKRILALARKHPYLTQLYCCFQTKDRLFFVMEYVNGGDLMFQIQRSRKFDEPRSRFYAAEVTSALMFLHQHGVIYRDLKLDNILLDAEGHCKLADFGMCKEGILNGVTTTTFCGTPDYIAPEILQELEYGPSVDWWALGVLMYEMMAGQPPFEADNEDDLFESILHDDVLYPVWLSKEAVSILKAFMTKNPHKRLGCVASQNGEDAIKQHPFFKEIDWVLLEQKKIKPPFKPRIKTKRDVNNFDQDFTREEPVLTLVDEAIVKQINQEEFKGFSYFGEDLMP
Put plainly: Binding affinity to PKCepsilon C1B subdomain after 1 hr by fluorescence quenching analysis. In outline:
as §1

A short description of series [4]: Selectivity ratio of EC50 for PKCepsilon C1B subdomain to EC50 for PKCtheta C1B subdomain. Summed up: (§2)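 Ratios of EC50 values, each taken from a modified-Hill fit of intrinsic tryptophan/tyrosine fluorescence quenching (excitation 280 nm, read at 350 nm) of the C1B subdomains in Tris/NaCl/DTT/ZnSO4 buffer, pH 7.2, at 25 °C.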
The nature of series [5]: Selectivity ratio of EC50 for PKCdelta C1B subdomain to EC50 for PKCtheta C1B subdomain. Summed up: as §2
A short description of series [6]: Solubility of the compound. Type of series: physicochemical.

Sequence of Protein kinase C theta type (Q04759 whole entry): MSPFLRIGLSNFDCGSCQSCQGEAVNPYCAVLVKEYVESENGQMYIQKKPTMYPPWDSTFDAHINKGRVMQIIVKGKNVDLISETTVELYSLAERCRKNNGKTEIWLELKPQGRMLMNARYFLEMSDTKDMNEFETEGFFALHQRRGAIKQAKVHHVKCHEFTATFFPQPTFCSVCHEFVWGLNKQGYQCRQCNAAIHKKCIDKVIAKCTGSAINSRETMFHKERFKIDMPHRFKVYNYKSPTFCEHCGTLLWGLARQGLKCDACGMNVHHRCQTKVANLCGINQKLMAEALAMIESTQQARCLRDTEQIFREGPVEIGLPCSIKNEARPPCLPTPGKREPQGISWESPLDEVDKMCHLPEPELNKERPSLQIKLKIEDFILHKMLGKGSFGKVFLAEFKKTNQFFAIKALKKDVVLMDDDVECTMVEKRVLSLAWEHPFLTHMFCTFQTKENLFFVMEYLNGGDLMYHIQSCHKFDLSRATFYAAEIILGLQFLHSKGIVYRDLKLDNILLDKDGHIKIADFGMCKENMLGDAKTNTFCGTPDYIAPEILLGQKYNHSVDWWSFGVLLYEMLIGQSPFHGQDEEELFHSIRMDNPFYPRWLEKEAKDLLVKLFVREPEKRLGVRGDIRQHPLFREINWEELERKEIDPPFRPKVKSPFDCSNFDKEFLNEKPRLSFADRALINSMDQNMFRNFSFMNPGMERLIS

Usually EC50 stands for the concentration at which the effect is half-maximal. A lower EC50 goes with an effect from little substance. `CCCCOc1ccc(/C=C/c2cc(/C=C/c3ccc(O)c(OC)c3)n[nH]2)cc1OC`: the concentration for a half-maximal effect (EC50) came to 21.6 µM in series [1], 15.8 µM in series [2] and 16.1 µM in series [3].
Regarding `COc1cc(/C=C/c2cc(/C=C/c3ccc(O)c(OC)c3)on2)ccc1O`, the Ratio EC50 in series [4] and in series [5] was 3 in each case. The concentration giving a half-maximal response (EC50) in series [1] stood at 11.5 µM; in series [2], 3.16 µM; in series [3], 11.8 µM.
As to `COc1cc(/C=C/c2cc(/C=C/c3ccc(O)c(OC)c3)[nH]n2)ccc1O` [CURCUMIN PYRAZOLE], the Ratio EC50 in series [4] and in series [5] was 2 each time. Besides, the figures for the EC50 in series [1], in series [2] and in series [3] were 15 µM, 7.25 µM and 18.8 µM, respectively.
As for `CCCCOc1ccc(/C=C/c2cc(/C=C/c3ccc(OCCCC)c(OC)c3)on2)cc1OC`, the 50% effective concentration (EC50) in series [1] amounted to 25.2 µM; in series [2], 7.14 µM; in series [3], 23.4 µM.
Regarding `CCCCCCCCOc1ccc(/C=C/c2cc(/C=C/c3ccc(OCCCCCCCC)c(OC)c3)on2)cc1OC`, the solubility entry in series [6] is reported as “Insoluble”.
